The results in this text go back to PMC5063151 (Chemmedchem, 2015).

The test system of test [1] is VEGF (v107 / receptor binding site). The test can be described thus: STD competition assay with peptide v107. Particulars: 1 mM baicalin, 10 μM VEGF, 298 K, 50 and 100 μM v107.
Another test concerns VEGF11−109 (VEGF). The test can be described thus: STD and WaterLOGSY ligand-observed NMR binding experiments. The note with it: STD, 1 mM baicalin, 10 μM VEGF, 298 K. The essentials:
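Ligand‑observed STD and WaterLOGSY were run with 10 μM VEGF and 0.5 or 1 mM test compound in 25 mM sodium phosphate pH 7.0, 50 mM NaCl, […], at 37, 25 or 5 °C on 600/500 MHz spectrometers. On‑resonance saturation targeted the aliphatic protein region (STD) or the water signal (WaterLOGSY). Binding was judged from ligand STD/WaterLOGSY signals.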

For test [2], the target named is T1, methyl‐13C‐Met‐labeled VEGF (Homo sapiens, UniProt P15692).
T1 sequence (P15692 217-315): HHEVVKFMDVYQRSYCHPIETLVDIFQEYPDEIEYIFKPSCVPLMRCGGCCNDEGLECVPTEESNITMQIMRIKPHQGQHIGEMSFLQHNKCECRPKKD
The test can be described thus: Protein-observed CSP with methyl‐13C‐Met‐labeled VEGF. It counts as binding. The essentials:
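Methyl‑13C‑Met‑labeled VEGF at 30 μM in 25 mM sodium phosphate pH 7.0, 50 mM NaCl, 10% D2O, usually at 45 °C. 1H–13C HSQC used 256×96 points with 8 scans per increment. 13C‑decoupled‑13C‑filtered 1D 1H spectra used 2048 points and 128 scans. KD came from ligand‑titration chemical shift perturbations.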

In the case of `O=C(O)[C@H]1O[C@@H](Oc2cc3oc(-c4ccccc4)cc(=O)c3c(O)c2O)[C@H](O)[C@@H](O)[C@@H]1O` [baicalin], in test [1], the “STD competition with v107 (reduction of ligand STD signals)” value is “baicalin and v107 compete for the same binding site”. Moreover, the “Binding of isolated compound to VEGF” value in the test on VEGF11−109 (VEGF) is “able to bind VEGF”.

Consider `O=c1c(O[C@@H]2O[C@H](CO)[C@@H](O)[C@H](O)[C@H]2O)c(-c2ccc(O)c(O)c2)oc2cc(O)cc(O)c12` [quercetin‐3‐β‐glucoside], for which the “Methionine perturbations on 13C‐filtered‐13C‐decoupled 1H NMR spectra of VEGF” value in test [2] (baicalin‐related flavonoids of Figure 7 a) is reported as “induced methionine perturbations”.

Turning to “&D‐Pro‐Trp‐Glu‐D‐Pro‐Trp‐Glu& (head to tail)”, the “VEGF binding affinity from titration experiments” value in test [2] (CSP titration, methyl‐13C‐Met‐labeled VEGF) is given as “low‐millimolar range”.
